Experimental data pooled from the literature.
Compare with care: the assays were run in different laboratories.
Target: Serine/threonine-protein kinase Nek7 (NEK7, Homo sapiens, UniProt Q8TDX7)

| SMILES | test | setting | remaining binding [%] |
| --- | --- | --- | --- |
| O=C(NCCCC1CCCCC1)c1ccc(CNC(=O)c2cnn(-c3ccccc3)c2C(F)(F)F)cc1 | cell-free assay, competition with immobilised ligand | 0.1 µM | 97 |
| O=C(Nc1c[nH]nc1C(=O)NC1CCNCC1)c1cc(F)cc(F)c1 | binding, competition with immobilised ligand | 1 µM | 100 |
| CC(C)CC(=O)N1CCc2nc(-c3ccc(Br)cc3)nc(N(C)Cc3ccccc3)c2C1 | cell-free assay, competition with immobilised ligand | 0.1 µM | 100 |
| CC1CCCN1c1nccc(-c2cnn3ncccc23)n1 (centres unmarked) | binding | 1 µM | 100 |
| COc1ccc2c(c1)O[C@@H](c1ccc(OC)c(OC)c1)C[C@H]2NC(=O)C1(c2ccc3c(c2)OC(F)(F)O3)CC1 | cell-free assay, competition with immobilised ligand | 1 µM | 100 |
| C[C@@H]1CCN(c2nccc(-c3cnn4ncccc34)n2)C1 | binding | 1 µM | 89 |
| COc1cnc(Nc2cccc(S(N)(=O)=O)c2)nc1N1CCN(c2ccccc2)C(=O)C1 | binding, competition with immobilised ligand | 1 µM | 91 |
| COc1cc(Nc2nccc(-c3cnn4nc(OC)ccc34)n2)cc(C(F)(F)F)c1 | binding, competition with immobilised ligand | 1 µM | 40 |
| C[C@@H](c1ccc(-n2cnc3c(N)ncnc32)cc1)N1CCc2nn(C)c(Cc3ccccc3)c2C1=O | binding, competition with immobilised ligand | 0.1 µM | 94 |
| COc1ccnn2ncc(-c3ccnc(N(C)C)n3)c12 | binding | 1 µM | 100 |
| O=C(Nc1cnc(Oc2ccc(F)cc2)nc1)N1CCc2ncccc2[C@@H]1c1ccc(F)cc1 | cell-free assay, competition with immobilised ligand | 1 µM | 84 |
| COc1cnc(Nc2cccc(S(N)(=O)=O)c2)nc1N1CCN(c2ccccc2)CC1 | binding, competition with immobilised ligand | 1 µM | 74 |
| O=C(c1ccc(Nc2ncc(Cl)c(-c3ccc(Cl)s3)n2)cc1)N1CCC(N2CCCC2)CC1 | binding, competition with immobilised ligand | 1 µM | 1.4 |
| CN(C)c1nccc(-c2cnn3ncccc23)n1 | binding | 1 µM | 92 |
| COc1cc(-c2cn(C3CCc4ccccc4N(CC(F)(F)F)C3=O)nn2)ccc1-n1ccc(C)n1 (centres unmarked) | cell-free assay, competition with immobilised ligand | 1 µM | 100 |
| O=C(c1ccc(Nc2ncc(Cl)c(-c3cc4ccccc4s3)n2)cc1)N1CCC(N2CCCC2)CC1 | binding, competition with immobilised ligand | 1 µM | 4.5 |
| N[C@H]1CCN(c2nccc(-c3cnn4ncccc34)n2)C1 | binding | 1 µM | 100 |
| O=C(NCCCN1CCOCC1)c1ccc(Nc2ncc(Cl)c(-c3ccc(Cl)s3)n2)cc1 | binding, competition with immobilised ligand | 1 µM | 1.2 |
| O=C(Nc1cccnn1)N1CCC(=Cc2cccc(Oc3ccc(C(F)(F)F)cn3)c2)CC1 | cell-free assay, competition with immobilised ligand | 1 µM | 100 |
| c1cnn2ncc(-c3ccnc(N4CCC45COC5)n3)c2c1 | binding | 1 µM | 86 |
| Cc1nc(C2CCN(C(=O)c3ccc(OC(F)(F)F)cc3N)CC2)c2ncc(N3CCN(C)CC3)cc2n1 | cell-free assay, competition with immobilised ligand | 1 µM | 100 |
| CN(C)c1nccc(-c2cnc3ncccn23)n1 | binding | 1 µM | 90 |
| C=CC(=O)N1CCC(C(=O)NCC(=O)N2CCN(c3nc(-c4cnc(N)nc4C(F)F)nc(N4CCOCC4)n3)CC2)CC1 | binding, competition with immobilised ligand | 1 µM | 100 |
